Assay outcomes (PubChem BioAssay)
ERAP1 inh: human ERAP1 aminopeptidase inhibitors, primary screen, biochemical, single point, plate reader; actives 0.15% (n = 340,000); recombinant ERAP1, Leu-AMC fluorescence, 60 min; Endoplasmic reticulum aminopeptidase 1 (Homo sapiens), Q9NZ08; inhibition, % at 10.7 µM;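 active means mean replicate inhibition of at least 30%, or all replicates individually reaching that 30% level; inactive means mean below 30% and not every replicate reaching it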;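 further: 0% = neutral control wells and 100% = L-leucinethiol positive control wells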
SIRT5 inh: SIRT5 desuccinylase inhibitors, primary screen, biochemical, fluorescence imaging, single point, set 5; NAD-dependent protein deacylase sirtuin-5, mitochondrial (Homo sapiens), Q9NXA8; Purified SirT5, succinyl-peptide AMC, trypsin-coupled fluorescence; inhibition, % at 15 µM; actives 1.1% (n = 330,000); in the data active means inhibition above about 15%; inconclusive means no clear call, values can overlap the other calls
E-sel inducer: E-selectin induction in HUVECs, primary screen, imaging, HUVEC, immunofluorescence imaging, single point | AID 686992, 2013 | normalized: neutral wells 0, TNF-alpha wells 100 | actives 0.37% (n = 260,000) | P16581 | activation, % at 7.58 µM;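 active means mean E-selectin-positive cell signal at least 10% of the positive control, reached in at least 60% of replicates, without over 20% cell loss; inconclusive means no rule given, readout overlaps actives, possibly toxicity-flagged; inactive means the rest, including those meeting only one limit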
Target sequence (P16581 whole entry, looked up): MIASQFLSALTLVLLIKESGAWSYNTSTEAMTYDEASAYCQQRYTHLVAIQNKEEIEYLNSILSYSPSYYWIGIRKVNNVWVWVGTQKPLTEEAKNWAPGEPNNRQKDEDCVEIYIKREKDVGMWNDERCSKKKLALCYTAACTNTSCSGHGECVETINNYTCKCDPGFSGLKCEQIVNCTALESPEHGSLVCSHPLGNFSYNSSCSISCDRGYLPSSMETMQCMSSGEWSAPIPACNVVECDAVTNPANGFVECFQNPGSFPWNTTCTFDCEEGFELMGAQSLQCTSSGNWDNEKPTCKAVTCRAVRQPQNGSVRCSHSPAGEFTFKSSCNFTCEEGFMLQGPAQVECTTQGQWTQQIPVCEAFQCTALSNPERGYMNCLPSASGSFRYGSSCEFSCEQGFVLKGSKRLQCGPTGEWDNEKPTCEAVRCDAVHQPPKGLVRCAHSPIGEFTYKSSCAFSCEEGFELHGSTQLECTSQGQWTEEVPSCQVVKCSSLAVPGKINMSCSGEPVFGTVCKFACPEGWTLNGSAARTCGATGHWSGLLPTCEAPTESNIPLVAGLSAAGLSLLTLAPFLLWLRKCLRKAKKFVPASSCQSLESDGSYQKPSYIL
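System: HUVEC, human umbilical vein endothelial cells; quantity: 3,000 cells/well; buffer or medium: EGM-2 medium, gelatin-coated wells; dosing: single-point compound dose; detection: immunofluorescence imaging; evaluation: % PE-positive cells; benchmarks: TNF-alpha, DMSO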
DENV2 CPE rescue: inhibitors of DENV2 cytopathic effect, primary screen, cell-based, plate reader, single concentration; DENV2-infected cells, cytopathic effect rescue; CPE inhibition, % at 9.99 µM; actives 1.7% (n = 350,000); in the data active means CPE inhibition above about 20%, passing the limit was not always enough; inconclusive means no clear call, values can overlap the other calls; tested in BHK-21 cells;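 further: 0% = median of neutral control wells and 100% = median of positive control wells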
PglD DTNB: C. jejuni PglD acetyltransferase inhibitors, primary screen, biochemical, DTNB colorimetric, single point. UDP-N-acetylbacillosamine N-acetyltransferase PglD (Campylobacter jejuni). purified PglD enzyme, DTNB colorimetric CoA detection. inhibition, % at 12.5 µM. actives 0.098% (n = 360,000); in the data active means inhibition above about 16%, passing the limit was not always enough; inconclusive means no clear call, values can overlap the other calls
* marks the source's active call; other numbers are inactive results; ? = inconclusive; . = not tested or not shown. An excerpt weighted towards active compounds, which were near 2.5% of everything screened.

SMILES | ERAP1 inh | SIRT5 inh | E-sel inducer | DENV2 CPE rescue | PglD DTNB
CCOC(=O)c1c(NC(=O)CN2CCCCC2)sc2c1CCC(C=O)=C2Cl | . | . | . | . | 4.1
Cc1ccc(C(=O)NC(=C(Cl)Cl)S(=O)(=O)c2ccccc2)cc1 | -4.5 | -1.9 | 1.9 | -1.1 | .
CCCCN1C(Nc2ccccc2)=NC[C@@H]1Cc1ccccc1 | . | . | 0.0 | 21.6* | -0.1
COc1ccc(C#Cc2ccc3c(c2)[C@H]2[C@H](CCN2C(C)=O)[C@H](CO)N3)cc1 | . | . | 1.4 | -14.4 | -5.3
C[C@H](CO)N1C[C@H](C)[C@@H](CN(C)C(=O)Nc2cccc3ccccc23)Oc2ccc(NC(=O)CCN3CCOCC3)cc2C1=O | . | 2.5 | . | -1.7 | 0.4
Cc1ccc(OCCCCN2CCc3ccccc3C2)c(C)c1 | 1.5 | -5.8 | . | ? | -3.1
O=C(NCC(c1cccs1)N1CCOCC1)C1CCN(S(=O)(=O)c2ccccc2C(F)(F)F)CC1 (stereo not drawn) | -1.6 | -2.3 | -0.3 | 61.5* | -4.7
CCn1c(SCC(=O)Nc2ccc(Cl)cc2)nc2nc3c(cc2c1=O)CCCC3 | . | . | . | . | -1.4
CO[C@@H]1CN(C)C(=O)c2cc(NS(=O)(=O)c3ccccc3F)ccc2OC[C@@H](C)NC[C@@H]1C | -1.6 | -1.3 | -0.1 | -0.9 | -4.9
C[C@H](CO)N1C[C@H](C)[C@H](CN(C)C)Oc2ccc(NS(=O)(=O)c3ccc(F)cc3)cc2C1=O | -4.0 | -0.8 | 0.0 | 28.6* | -1.1
Cc1cccnc1NC(=O)c1ccc(S(=O)(=O)N2CCCC2)cc1 | -0.5 | -2.7 | . | 64.6* | 0.1
COc1cccc(NC(=O)CN(C)C(=O)CC2CCCC2)c1 | -3.6 | -4.8 | 0.3 | -8.9 | 0.1
CCCCCCCCN1C(=O)[C@H](CC(=O)NCc2cccc3ccccc23)C[C@@]2(C(=O)OCC)CCC=C12 | . | 15.6* | 0.1 | 6.5 | .
CC(C)c1ccc(NC2CCCN(C(=O)CC3CCCC3)C2)cc1 (stereo not drawn) | -2.6 | 34.3* | 1.9 | 5.1 | 1.5
CCS(=O)(=O)N1CCCCN2[C@H](C1)[C@@H](c1ccc(-c3ccccc3)cc1)[C@@H]2CO | -2.6 | 15.8* | 0.7 | -3.1 | -4.4
CCc1ccc(OCC(=O)NNC(=O)c2cc3ccccc3o2)cc1 | -1.0 | -2.7 | -2.1 | 0.0 | -7.2
CCOC(=O)C1C(=O)C=C(c2cccs2)CC1c1ccccc1 (stereo not drawn) | -1.0 | 6.3 | -0.2 | -0.2 | .
Cc1cc(C(=O)OCn2nnc3ccccc3c2=O)c(C)o1 | . | . | -0.9 | . | .
O=C(OCC(=O)N1N=C(c2ccc(Cl)cc2)CC1c1ccco1)c1cncc(Br)c1 (stereo not drawn) | -0.9 | . | -0.4 | . | -2.7
C[C@@H]1CN([C@@H](C)CO)C(=O)Cc2cc(NC(=O)Cc3ccccc3)ccc2O[C@H]1CN(C)Cc1ccc(Cl)c(Cl)c1 | 1.6 | -1.9 | 1.0 | 26.3* | -1.5
C[C@@H]1CN([C@@H](C)CO)C(=O)c2cc(NC(=O)Cc3cn(C)c4ccccc34)ccc2O[C@@H]1CN(C)Cc1ccc(C(=O)Nc2ccccc2N)cc1 | -1.3 | . | 1.8 | 0.3 | -1.5
O=C(N[C@@H]1CC[C@H](CCn2cc(-c3ccc(F)cc3)nn2)O[C@H]1CO)c1cnccn1 | 2.2 | 0.4 | -1.2 | -4.1 | -0.8
CC(C)C(=O)N=c1sc2cccc(F)c2n1C | -3.3 | -5.7 | 3.8 | -7.2 | .
C[C@@H]1CCCCO[C@@H](CN(C)C(=O)Nc2cccc3ccccc23)[C@H](C)CN([C@H](C)CO)C(=O)c2cc(NS(=O)(=O)c3cn(C)cn3)ccc2O1 | . | . | -0.2 | -10.9 | 0.7
Cc1noc(C)c1S(=O)(=O)Nc1cccc2c1O[C@H](CN(C)S(=O)(=O)c1cn(C)cn1)[C@H](C)CN([C@@H](C)CO)C2=O | 5.4 | 2.8 | -0.3 | 9.0 | -0.5
SMILES | ERAP1 inh | SIRT5 inh | E-sel inducer | DENV2 CPE rescue | PglD DTNB
CCOc1ccc(NC(=O)Cn2c(=O)n(CC3CCCO3)c(=O)c3ccccc32)cc1 (stereo not drawn) | . | 15.4* | 0.1 | 1.6 | -1.6
C[C@@H]1CN([C@H](C)CO)C(=O)c2cccc(NS(C)(=O)=O)c2O[C@@H]1CN(C)Cc1ccncc1 | -2.8 | -4.8 | 262.0* | 3.5 | 0.3
C[C@H](CO)N1C[C@H](C)[C@@H](CN(C)C(=O)NC2CCCCC2)Oc2cc(C#Cc3ccc(F)cc3)ccc2S1(=O)=O | 3.9 | 17.6* | -3.5 | ? | -1.1
O=C(O)CCC(=O)Nc1ccc(SSc2ccc(NC(=O)CCC(=O)O)cc2)cc1 | 37.7* | -0.5 | -0.2 | 2.0 | -6.1
c1ccc(C[C@H]2CN=C(Nc3ccccc3)N2CC2CCCCC2)cc1 | 0.8 | 0.4 | 0.7 | -2.2 | 4.3
Cc1ccc(-c2csc3nc(C)n(-n4cccc4)c(=O)c23)o1 | . | . | . | . | 7.0
Cc1ccc(OCCSc2nc3ccccc3n2CCC(=O)O)cc1 | -2.0 | 21.4* | 0.2 | -3.7 | 1.6
N#Cc1ccc(C(=O)Nc2cc(C3CC3)nn2-c2ccccc2)cc1 | -0.9 | -4.1 | 0.0 | 22.1* | -2.9
C[C@H](CO)N1C[C@H](C)[C@H](CN(C)Cc2ccccc2)Oc2ccc(NS(=O)(=O)c3ccccc3)cc2CC1=O | -0.1 | 5.8 | -0.3 | 54.6* | 3.5
C[C@@H]1CN([C@@H](C)CO)C(=O)c2cc(NC(=O)Cc3cn(C)c4ccccc34)ccc2O[C@H]1CN(C)Cc1ccc(Cl)c(Cl)c1 | -1.1 | 26.0* | -3.6 | -7.1 | -6.7
CCN(C[C@H]1N[C@H](CO)[C@@H]1c1ccc(-c2ccc(F)cc2)cc1)C(=O)COC | 4.9 | 1.5 | 0.2 | 44.7* | -0.1
CCn1c2ccccc2c2cc(NC(=O)CSc3nnc(C4CC4)n3Cc3ccco3)ccc21 | . | . | . | . | 2.1
C[C@H](CO)N1C[C@H](C)[C@H](CN(C)C)Oc2ccc(NC(=O)Cc3cn(C)c4ccccc34)cc2C1=O | 0.0 | 1.0 | 37.3* | -1.7 | -9.6
C[C@@H]1CN([C@H](C)CO)C(=O)c2cc(NC(=O)CCCCCC(=O)Nc3ccccc3N)ccc2O[C@@H]1CN(C)Cc1ccc(Cl)c(Cl)c1 | -1.2 | 24.1* | 7.0 | -3.7 | 1.8
CC(=Nc1ccccc1)C1=C(O)CCCC1=O | 36.2* | -6.8 | -0.1 | ? | -5.6
Cc1cccc(C)c1NC(=O)NCCSc1snnc1C | -0.7 | -3.7 | . | -1.2 | .
CN1CCN(c2cc(-c3ccc4ccccc4c3)nc3ccnn23)CC1 | -3.8 | . | 15.3 | 0.6 | -2.5
Nc1c(C(=O)N/N=C/c2ccc([N+](=O)[O-])cc2)cnn1-c1ccccc1 | . | -5.4 | . | 45.9* | 1.4
CCN1CCN(S(=O)(=O)c2ccc3c(c2)OCCO3)CC1 | . | . | . | . | 3.4
CCCCN1C[C@H](Cc2ccccc2)[C@@H](CC(=O)Nc2ccccc2)C1=O | -1.4 | . | . | 55.7* | 0.3
COc1ccc(S(=O)(=O)Nc2ccc3c(c2)C(=O)N([C@H](C)CO)C[C@H](C)[C@H](CN(C)Cc2ccncc2)OCCCC[C@H](C)O3)cc1 | -2.0 | 0.4 | 0.1 | 48.1* | 3.7
CN1C(=O)N[C@@H]2c3ccccc3O[C@@]1(C)[C@@H]2COC(=O)c1ccc([N+](=O)[O-])cc1 | 0.5 | 1.7 | . | 38.3* | .
